Experimental data reported in ChEMBL document CHEMBL5143750, “Bisubstrate Inhibitors of Severe Acute Respiratory Syndrome Coronavirus-2 Nsp14 Methyltransferase” (ACS Med Chem Lett, 2022).

What was measured:
A549 [1] = test: Cytotoxicity against human A549 cells overexpressing ACE2 and TMPRSS2 assessed as cell viability at 50 uM incubated for 48 hrs by MTS assay; assay type: functional; conditions: read-out: Activity
Summary of the method: (§1)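 A549 AT host cells were used for viability read-out. More than 95% viability at 50 μM was classed as nontoxic. CC50 values came from at least duplicate determinations and were averaged.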

A549 [2] = test: Cytotoxicity against human A549 cells overexpressing ACE2 and TMPRSS2 incubated for 48 hrs by MTS assay; assay type: functional; summary of the method: as §1
[3] = target: Replicase polyprotein 1ab (Severe acute respiratory syndrome coronavirus 2) (UniProt P0DTD1); test: Stabilization of SARS-CoV-2 NSP14 expressed in Escherichia coli BL21(DE3) assessed as change in melting temperature at 200 uM incubated for 4 mins by SYPRO orange dye based thermal shift assay
[4] = Metabolic stability in human liver S9 fraction assessed as half life at 1 micromol/L in presence of UDPGA measured upto 24 hrs by LC-MS/MS analysis; assay type: ADME, subcellular; conditions: s9, 24 h, 1 µM, dose 1 µmol/L
[5] = Metabolic stability in CD-1 mouse plasma at 1 micromol/L measured upto 24 hrs by LC-MS/MS analysis; assay type: ADME, cell-free; conditions: dose 1 µmol/L
[6] = Metabolic stability in CD-1 mouse liver S9 fraction assessed as half life at 1 micromol/L in presence of UDPGA measured upto 24 hrs by LC-MS/MS analysis; assay type: ADME, subcellular; conditions: s9, 24 h, 1 µM, dose 1 µmol/L
[7] = Metabolic stability in CD-1 mouse liver S9 fraction assessed as half life at 1 micromol/L in presence of NADPH measured upto 24 hrs by LC-MS/MS analysis; assay type: ADME, subcellular; conditions: s9, 24 h, 1 µM, dose 1 µmol/L
[8] = Metabolic stability in human liver S9 fraction assessed as half life at 1 micromol/L in presence of NADPH measured upto 24 hrs by LC-MS/MS analysis; assay type: ADME, subcellular; conditions: s9, 24 h, 1 µM, dose 1 µmol/L
[9] = Metabolic stability in human plasma at 1 micromol/L measured upto 24 hrs by LC-MS/MS analysis; assay type: ADME, cell-free; conditions: dose 1 µmol/L
Summary of the method: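 Compound was incubated in human plasma, and percentage remaining was followed over the incubation. Data are mean ± SD.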

`Nc1ncnc2c1ncn2[C@@H]1O[C@H](CNS(=O)(=O)c2ccc3nc(Cl)ccc3c2)[C@@H](O)[C@H]1O` gave a viability at 50 µM (A549 [1]) greater than 95%.
`Nc1ncnc2c1ncn2[C@@H]1O[C@H](CNC(=O)c2ccc3ccccc3c2)[C@@H](O)[C@H]1O` gave a viability at 50 µM (A549 [1]) greater than 95%.
With `CC(C)C(=O)O[C@@H]1[C@H](OC(=O)C(C)C)[C@@H](CNS(=O)(=O)c2ccc3ccccc3c2)O[C@H]1n1cnc2c(N)ncnc21` the CC50 (A549 [2]) was greater than 100 µM.
Work on `CC(=O)O[C@@H]1[C@H](OC(C)=O)[C@@H](CNS(=O)(=O)c2ccc3ccccc3c2)O[C@H]1c1ccc2c(N)ncnn12` yielded a CC50 (A549 [2]) of 63 µM.
Work on `CC(=O)Nc1ncnc2c1ncn2[C@@H]1O[C@H](CNS(=O)(=O)c2ccc3ccccc3c2)[C@@H](O)[C@H]1O` yielded a CC50 (A549 [2]) greater than 100 µM and a ΔTm [3] greater than 8 °C.
With `Nc1ncnc2c1ncn2[C@@H]1O[C@H](CNS(=O)(=O)c2ccc3ccccc3c2)[C@@H](O)[C@H]1O` the t1/2 [4] was greater than 0.75 h, the ΔTm [3] was greater than 8 °C and the t1/2 at 24 h, 1 µM [5] was greater than 24 h. It also gave a t1/2 [6] greater than 0.75 h, a t1/2 [7] of 4.55 h and a t1/2 [8] of 11.2 h. For the same compound, the t1/2 at 24 h, 1 µM [9] was greater than 24 h and the viability at 50 µM (A549 [1]) was greater than 95%.
`Nc1ncnc2c1ncn2[C@@H]1O[C@H](CNCc2ccc3ccccc3c2)[C@@H](O)[C@H]1O` gave a viability at 50 µM (A549 [1]) greater than 95%.
Compound `O=c1ccc2ccc(O)cc2o1` [UMBELLIFERONE] has a t1/2 [6] of 0.013 h.
`CC(=O)Nc1ncnc2c1ncn2[C@@H]1O[C@H](CNS(=O)(=O)c2ccc3ccccc3c2)[C@@H](OC(C)=O)[C@H]1OC(C)=O` gave a CC50 (A549 [2]) greater than 100 µM.
Compound `Nc1ncnc2c1ncn2[C@@H]1O[C@H](C[C@@H](N)CC[C@H](N)C(=O)O)[C@@H](O)[C@H]1O` [SINEFUNGIN] has a viability at 50 µM (A549 [1]) greater than 95%.
In the case of `CC(=O)O[C@@H]1[C@H](OC(C)=O)[C@@H](CNS(=O)(=O)c2ccc3ccccc3c2)O[C@H]1n1cnc2c(N)ncnc21`, the CC50 (A549 [2]) is reported as greater than 100 µM.
Work on `Nc1ncnc2c1ncn2[C@@H]1O[C@H](CNS(=O)(=O)c2ccc3cccnc3c2)[C@@H](O)[C@H]1O` yielded a viability at 50 µM (A549 [1]) greater than 95%.
In the case of `Nc1ncnn2c([C@@H]3O[C@H](CNS(=O)(=O)c4ccc5ccccc5c4)[C@@H](O)[C@H]3O)ccc12`, the t1/2 [4] is reported as greater than 0.75 h, the CC50 (A549 [2]) is reported as greater than 100 µM and the ΔTm [3] is reported as greater than 8 °C. For the same compound, the t1/2 at 24 h, 1 µM [5] was greater than 24 h, the t1/2 [6] was greater than 0.75 h and the t1/2 [7] was 0.482 h. It also gave a t1/2 [8] of 14 h and a t1/2 at 24 h, 1 µM [9] greater than 24 h.
`CCC(CC)COC(=O)[C@H](C)N[P@](=O)(OC[C@H]1O[C@@](C#N)(c2ccc3c(N)ncnn23)[C@H](O)[C@@H]1O)Oc1ccccc1` showed a CC50 (A549 [2]) of 43 µM.
